High-throughput results: PubChem BioAssay, The Scripps Research Institute Molecular Screening Center
M4 antag: blocks acetylcholine activation of human M4 receptor; inhibition, % at 3 µM; hit rate 0.73% among 360,000; CHO-hM4 cells, ACh EC80, Fluo-8 calcium fluorescence; AID 624125; P08173;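 active means inhibition above its plate's cutoff, the mean inhibition of sample wells plus 3 SD, cut at about 27% in these data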;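 further: 0% = acetylcholine EC80 with DMSO and 100% = DMSO without agonist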
Target sequence (P08173 whole entry, looked up): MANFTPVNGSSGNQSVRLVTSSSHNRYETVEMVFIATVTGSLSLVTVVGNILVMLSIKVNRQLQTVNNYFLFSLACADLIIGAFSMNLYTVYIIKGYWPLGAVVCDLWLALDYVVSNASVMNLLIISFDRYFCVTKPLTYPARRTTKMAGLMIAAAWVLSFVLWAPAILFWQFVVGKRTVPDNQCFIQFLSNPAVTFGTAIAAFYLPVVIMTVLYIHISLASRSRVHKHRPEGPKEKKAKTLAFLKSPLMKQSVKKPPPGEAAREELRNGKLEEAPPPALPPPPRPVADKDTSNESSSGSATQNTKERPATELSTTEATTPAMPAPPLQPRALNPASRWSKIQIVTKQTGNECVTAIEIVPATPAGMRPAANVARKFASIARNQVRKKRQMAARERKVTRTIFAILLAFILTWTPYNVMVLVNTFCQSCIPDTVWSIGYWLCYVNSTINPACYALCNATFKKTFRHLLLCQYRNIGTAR
M4 PAM: CHRM4 positive allosteric modulation; P08173; CHO-K1 hM4/Gqi5, Fluo-8 calcium fluorescence, ACh EC20; 0% = ACh EC20, 100% = maximal ACh; activation, % at 3 µM; hit rate 0.4% among 360,000; AID 624126;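 active means activation above its plate's cutoff, the mean activation of sample wells plus 3 SD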
M4 ag: CHRM4 agonism in calcium assay; activation, % at 3 µM; AID 624127; hit rate 0.14% among 360,000; CHO-K1 hM4/Gqi5, Fluo-8 calcium fluorescence; vehicle 0%, full acetylcholine response 100%; P08173;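 active means activation above the run mean over all test wells plus 3 SD, cut at about 32% in these data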;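 further: peak over basal fluorescence ratio per well then scaled between controls; 0% = DMSO wells and 100% = acetylcholine at EC100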
CHRM5 PAM: potentiates acetylcholine response at human M5 receptor. P08912. AID 624038. CHO-K1 hM5, Fluo-8 calcium, ACh EC20 PAM; 0% = ACh EC20, 100% = ACh EC100. hit rate 0.3% among 360,000. activation, % at 3 µM;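 active means activation above the run cutoff, the mean activation of all test compounds plus 3 SD, cut at about 18% in these data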
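System: CHO-K1 hM5 cells. Reagent: acetylcholine, EC20 level. Compound dosing: single dose, 3 µM nominal final test concentration. Timing: Post-acetylcholine fluorescence recording 140 s. Detection: Fluo-8 calcium fluorescence. Read-out: % activation, ACh-normalized. Benchmarks: ACh EC20 and EC100 wells. Repeats: singlicate, one well per test compound.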
CHRM5 agonist: CHRM5 agonism in calcium assay | P08912 | CHO-K1 hM5 cells, Fluo-8 calcium fluorescence; 0% DMSO wells, 100% maximal acetylcholine response | activation, % at 3 µM | hit rate 0.19% among 360,000 | AID 624037;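 active means activation above the run's mean over test compounds plus 3 SD, cut at about 23% in these data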;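 further: signal is peak over basal fluorescence ratio across the kinetic read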
CHRM5 antagonist: blocks acetylcholine activation of human M5 receptor. P08912. CHO-hM5 cells, Fluo-8 calcium fluorescence, ACh EC80. inhibition, % at 3 µM. hit rate 0.59% among 360,000. AID 624040;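 active means inhibition above a per-plate cutoff, the mean of that plate's test compounds plus 3 SD, cut at about 27% in these data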;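 further: 0% = acetylcholine EC80 with DMSO and 100% = DMSO without agonist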
* hit, by the source's call. Hits are enriched below; roughly 1.8% of the tested compounds scored in any of these assays.

SMILES | M4 antag | M4 PAM | M4 ag | CHRM5 PAM | CHRM5 agonist | CHRM5 antagonist
c1ccc2c(c1)OCCOCCOCCOCCOc1ccccc1OCCOCCOCCO2 | -8 | -5 | 12 | -17 | 3 | 12
CN(C)S(=O)(=O)c1ccc(-c2csc(N/N=C/c3ccco3)n2)cc1 | 30* | -33 | 23 | -34 | 6 | 24
NC(=O)CC(NC(=O)Cc1cccc2ccccc12)c1ccc(NCC2CC2)c([N+](=O)[O-])c1 (stereo not given) | -3 | 2 | 21 | 2 | -1 | 13
Nc1ccc2c(c1)Cc1cc([N+](=O)[O-])ccc1-2 | 13 | -7 | 11 | -12 | 35* | 28*
CC(C)c1ccc(S(=O)(=O)N2CCC(C(=O)N3CCN(c4cccc(Cl)c4)CC3)CC2)cc1 | -13 | 7 | 0 | -1 | 0 | -5
C=C1C(=O)c2sccc2C(c2ccc(OC)c(OC)c2)C1COC(C)=O (stereo not given) | 30* | -1 | 4 | 8 | 8 | 9
Cc1ccc2c(C(=O)CN3CCCCC3)c(C)[nH]c2c1 | -11 | 8 | 1 | 2 | -5 | 2
CC(C)(C)Nc1nc(Nc2ccc([N+](=O)[O-])cc2)nc(NC(C)(C)C)n1 | 20 | 15* | 6 | -1 | 3 | 23
C/C(CC(=O)Nc1ccc(Cl)cc1Cl)=N\NC(=O)C(=O)N1CCCC1 | -1 | -3 | 0 | 2 | -1 | 0
COc1ccc(NC(=O)CN(C)C(=O)c2cc(-c3ccncc3)nc3ccccc23)cc1 | 7 | -10 | 18 | -9 | 1 | 23
Cc1c(C(=O)NCCCN2CCCC2=O)oc2ccc(S(=O)(=O)N3CCOCC3)cc12 | 7 | -3 | 2 | -1 | -3 | 8
CN(C)CCNc1ccc(Cl)cc1[N+](=O)[O-] | 9 | -13 | 1 | -19 | -10 | 30*
O=C(O)c1cccc(-c2ccc(/C=N/Nc3ccc([N+](=O)[O-])cc3)o2)c1 | 27* | -17 | 12 | -16 | 34* | 34*
CCNC(=O)C1(C)CCCN1Cc1c(F)cccc1F (stereo not given) | -3 | 7 | 0 | 1 | 1 | -9
Fc1ccc(-n2c(-c3cc(C4CC4)[nH]n3)n[nH]c2=S)cc1Cl | -1 | 12 | 1 | 19* | 3 | -20
Cc1cccc(NC(=O)c2ccc(F)c(S(=O)(=O)NCc3ccco3)c2)c1 | -8 | 3 | 1 | 19* | 2 | -16
Nc1nonc1C(=O)NCCNCc1cc(Br)ccc1OCc1ccccc1F | 32* | -16 | 16 | -13 | 0 | 16
COc1ccc(CN2CCNC(=O)C2CC(=O)NC2CCCCCCC2)cc1OC (stereo not given) | 36* | -26 | 2 | -6 | -10 | 8
CCN1/C(=C2\C(=O)N(c3ccccc3)N=C2C)C=Cc2cc(C)ccc21 | 5 | -9 | 14 | -18 | 39* | 12
Clc1cccc(-c2ccc(-c3nc4ccccn4c3NCc3ccccc3)cc2)c1 | 29* | -9 | 6 | -17 | 0 | 14
COc1cc2c(cc1OC(C)=O)CCCCC2=O | 1 | 1 | 0 | -8 | -3 | 18
S=C(c1ccc(-c2ccc(Cl)cc2Cl)o1)N1CCCC1 | -3 | 2 | -1 | 22* | 8 | -15
O=c1c(O)c(-c2cccs2)oc2ccccc12 | 13 | -9 | 16 | -4 | 9 | 5
Cc1ccc(CNC(=O)C2=CCN(S(=O)(=O)c3ccc(C)cc3)CC2)cc1 | -4 | -6 | 6 | -10 | 0 | 4
COc1ccccc1CCn1cc(C#N)c(=O)[nH]c1=O | 100* | -16 | -2 | 0 | -3 | 6
SMILES | M4 antag | M4 PAM | M4 ag | CHRM5 PAM | CHRM5 agonist | CHRM5 antagonist
Cc1ccc(C(=O)c2ccc([N+](=O)[O-])cc2)cc1 | -6 | 2 | -2 | 2 | -6 | -3
CN(C(=O)CSc1nc2ccccc2c(=O)n1-c1ccc(F)cc1)C1CCS(=O)(=O)C1 (stereo not given) | -2 | 4 | 2 | 3 | 0 | 2
COc1ccc(-c2nc3ccccn3c2NC2CCCCC2)cc1SC1CCCCC1 | 28* | -12 | 3 | 4 | 1 | 4
Cc1cccc(C)c1-n1nnnc1C(c1ccnc2ccccc12)N(C)Cc1ccccc1 (stereo not given) | -5 | 3 | -1 | -7 | 0 | 9
C[C@@H](NC(=O)Cn1cnc2c(OCc3ccccc3)ncnc21)c1cccc2ccccc12 | 57* | 56* | 14 | 3 | 6 | -4
CSc1ccccc1C(=O)OCC(=O)NC1CC1 | -11 | 3 | 1 | -2 | 0 | 5
Nc1[nH]ncc1-c1ccc(Cl)cc1 | 2 | 38* | 3 | 8 | 2 | -7
CCOC(CNC(=O)c1ccc2c(c1)ncn2-c1cccc(F)c1)OCC | 4 | -4 | 1 | -11 | -1 | 28*
COC(=O)CN1CCN(C(c2ccccc2)c2ccccc2)CC1 | 9 | -7 | 0 | 1 | -7 | 2
N#C/C(=N\Nc1ccc(S(=O)(=O)N2CCc3ccccc32)cc1)C(N)=S | 8 | -6 | 9 | -19 | 4 | 21
CC(=O)Nc1ccc(N/C(N)=N/c2nc(C)cc(C)n2)cc1 | 1 | -6 | 0 | 4 | -3 | -3
O=C1NC2c3ccccc3C(=O)N2c2c1cnn2-c1ccccc1 (stereo not given) | -4 | 18* | 2 | 3 | -1 | -5
CC(=O)c1c(C)[nH]c(C(=O)COc2cc(C)ccc2C(C)C)c1C | 39* | -8 | 16 | -19 | 4 | 41*
Cc1cccc(NC(=O)Nc2ccc(Cl)cc2)n1 | 0 | 0 | 1 | -1 | 1 | 0
COc1cc(C(=O)C(=O)N2CCN(c3ccccc3)CC2)cc2ccccc12 | -18 | 4 | 5 | 18* | 0 | -19
CCC/C(C#CCCN1C(=O)c2ccccc2C1=O)=C1/c2ccccc2C(=O)N1c1ccccc1 | 8 | -8 | 17 | -16 | 0 | 13
COc1cc2c(cc1OC)-c1cc(OCCN3CCOCC3)nc(=O)n1CC2 | -6 | 5 | -1 | 25* | -6 | 3
O=C(NCc1ccccn1)/C(=C/c1ccco1)NC(=O)c1ccccc1 | -14 | 21* | 5 | 0 | 0 | -4
Cc1cccc2c1NC(=O)/C2=C\C(=O)c1cccs1 | -5 | -9 | 2 | 5 | 13 | 8
CCOC(=O)c1cnc2ccc(Br)cc2c1NCCCN1CCOCC1 | 14 | 40* | 13 | 3 | -2 | 9
Cn1nnnc1SCCNCc1cc(Cl)ccc1OCc1ccccc1 | -1 | -15 | 12 | -17 | -1 | 14
